Bridges are numbered along the chain shown (N, C = ends). Where no end group is shown, it is not given here.
Assays:
[1] = tested on: ventricular lysates of β2‐AR transgenic mouse hearts; assay: Quantification of peptide accumulation in mouse heart lysates; assay type: in vivo; details: sulfo‐Cy5.5 cyclic peptide iv 0.5 mg/kg, 4 h, β2‐AR Tg mice; n=4 per group
[2] = tested on: heart and organs of β2‐AR transgenic mice; assay: Cardiac tracer uptake in whole organs by ex vivo NIR fluorescence imaging; set-up: species or system mouse; details: iv 0.5 mg/kg, 4 h, whole-organ Odyssey scan; P=0.057–0.1; n=4 per group
collagen IV = assay: Coimmunostaining of collagen IV and T peptide in human cardiac tissue; details: ex vivo costaining, IHD patient heart section, confocal microscopy
Outline: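 Fresh-frozen IHD and nonfibrotic donor human heart cryosections (10 or 5 µm) were PBS-washed, blocked in 10% normal goat serum for 2 h at room temperature, and incubated 72 h at 4 °C with sulfo-Cy5.5 T peptide (0.0375 µg/mL in PBS). Collagen IV was stained with primary antibody (10 µg/mL, overnight, 4 °C) and Alexa Fluor 488 anti-rabbit secondary (2 µg/mL). Nuclei were stained with Hoechst (5 µg/mL), and images were taken by confocal microscopy at ×20.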

| Substance | amount of peptide per gram tissue, left vs right transgenic ventricle [1] | peptide accumulation in kidneys and lungs, fibrotic vs nontransgenic mice [2] | overlap with collagen IV in human cardiac tissue (collagen IV) |
| --- | --- | --- | --- |
| GKWHCTTKFPHHYCLYG (disulfide 5-14 (inferred)) [cyclic peptide] | twice | near‐significant enhancement | – |
| TLTYTWS [T peptide] | – | – | high degree of overlap |

— article PMC8649514 (Journal of the American Heart Association: Cardiovascular …, 2021)
